Results reported in ChEMBL document CHEMBL1155457, “Discovery of the dual orexin receptor antagonist [(7R)-4-(5-chloro-1,3-benzoxazol-2-yl)-7-methyl-1,4-diazepan-1-yl][5-methyl-2-(2H-1,2,3-triazol-2-yl)phenyl]methanone (MK-4305) for the treatment of insomnia” (J Med Chem, 2010).
Active and inactive are the calls of the source. No cut-off for these calls is given here.

How the values were obtained:
Rattus norvegicus [1] = experiment: Antiinsomnic activity in Sprague-Dawley rat assessed as increase in delta sleep duration at 30 mg/kg/day, po measured with 3 to 4 hrs post last dose; type: functional, organism-based
In short: (§1)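 Telemetry-implanted rats with ECoG and EMG electrodes placed under isoflurane, recovered at least two weeks, 12 h light:dark cycle. 30 mg/kg free base suspended in 20% aqueous TPGS given by oral gavage 5 h into the active phase. Crossover design with four rats, one week on drug and one on vehicle. Automated staging in 30 min bins, averaged over seven nights, mixed ANOVA.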

[2] = Aqueous solubility of the compound; type: physicochemical; details: buffer
[3] = Tmax in dog at 3 mg/kg, po; type: ADME, organism-based, Canis lupus familiaris; set-up: dose 3 mg/kg, route oral; details: in vivo
[4] = Drug level in human OX2R overexpressing transgenic rat plasma at 1.34 mg/kg, iv after 30 mins; type: ADME, organism-based; set-up: dose 1.34 mg/kg, route intravenous; details: read-out: Drug uptake
In short: (§2)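 Transgenic rats expressing human OX2R received a 30 min IV infusion, 0.1-2.0 mg/kg, in 25% hydroxypropyl-β-cyclodextrin. They were then sacrificed, and brain, plasma and CSF were frozen. Drug levels were measured by LCMS.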

Rattus norvegicus [5] = experiment: Antiinsomnic activity in Sprague-Dawley rat assessed as increase in rapid-eye movement at 30 mg/kg/day, po measured with 3 to 4 hrs post last dose; type: functional, organism-based; in short: as §1
Rattus norvegicus [6] = experiment: Antiinsomnic activity in Sprague-Dawley rat assessed as decrease in light sleep duration at 30 mg/kg/day, po measured with 3 to 4 hrs post last dose; type: functional, organism-based; in short: as §1
[7] = Volume of distribution at steady state in rat at 2 mg/kg, iv; type: ADME, organism-based; set-up: dose 2 mg/kg, route intravenous; details: in vivo, read-out: Vdss
In short: (§3)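 IV PK in DMSO vehicle: rat at 2 mg/kg, dog at 0.5 mg/kg. Clearance, Vd_ss and terminal half-life were derived from plasma levels.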

[8] = Cmax in rat at 10 mg/kg, po; type: ADME, organism-based; set-up: dose 10 mg/kg, route oral; details: in vivo
[9] = Tmax in rat at 10 mg/kg, po; type: ADME, organism-based; set-up: dose 10 mg/kg, route oral; details: in vivo
[10] = Cmax in dog at 3 mg/kg, po; type: ADME, organism-based, Canis lupus familiaris; set-up: dose 3 mg/kg, route oral; details: in vivo
[11] = Drug level in Sprague-Dawley rat CSF at 30 mg/kg/day, po; type: ADME, organism-based, Cerebrospinal fluid; set-up: route oral; details: in vivo, read-out: Drug uptake
[12] = Oral bioavailability in rat at 10 mg/kg; type: ADME, organism-based; details: in vivo
Rattus norvegicus [13] = experiment: In vivo occupancy of human OX2R ubiquitously overexpressed in iv dosed transgenic rat after 30 mins; type: functional
In short: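 Transgenic human OX2R rats were infused IV over 30 min at 0.1-2.0 mg/kg in 25% hydroxypropyl-β-cyclodextrin, then sacrificed. Brain homogenate at 10 mg tissue/mL was incubated with 200 pM radioligand at room temperature and filtered at 2-15 min. Nonspecific binding was set with 1 μM unlabeled DORA. Occupancy = (1 - slope_drug/slope_vehicle) × 100; Occ90 came from nonlinear fit.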

[14] = Clearance in dog at 0.5 mg/kg, iv; type: ADME, organism-based, Canis lupus familiaris; set-up: dose 0.5 mg/kg, route intravenous; details: in vivo
In short: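 Dogs received an IV dose with DMSO as vehicle (n = 3). Clearance was derived from plasma pharmacokinetics.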

[15] = Plasma protein binding in rat; type: ADME, cell-free; details: read-out: PPB
Rattus norvegicus [16] = experiment: Clearance in rat at 2 mg/kg, iv; type: ADME, organism-based; set-up: dose 2 mg/kg, route intravenous; details: in vivo; in short: as §3
Canis familiaris = species on record: Canis familiaris; experiment: Cardiotoxicity in dog; type: toxicity, organism-based, Canis lupus familiaris; details: in vivo
[17] = Thermal stability of the compound; type: physicochemical
[18] = AUC in dog at 3 mg/kg, po; type: ADME, organism-based, Canis lupus familiaris; set-up: dose 3 mg/kg, route oral; details: plasma
[19] = Oral bioavailability in dog at 3 mg/kg; type: ADME, organism-based, Canis lupus familiaris; details: in vivo
Rattus norvegicus [20] = experiment: Antiinsomnic activity in Sprague-Dawley rat assessed as decrease in active wake duration at 30 mg/kg/day, po measured with 3 to 4 hrs post last dose; type: functional, organism-based; in short: as §1
[21] = AUC in rat at 10 mg/kg, po; type: ADME, organism-based; set-up: dose 10 mg/kg, route oral; details: plasma
[22] = Lipophilicity, log P of the compound; type: physicochemical; details: octanol/water
[23] = Drug level in human OX2R overexpressing transgenic rat brain at 1.34 mg/kg, iv after 30 mins; type: ADME, organism-based; set-up: dose 1.34 mg/kg, route intravenous; details: read-out: Drug uptake; in short: as §2
[24] = Terminal half life in dog at 0.5 mg/kg, iv; type: ADME, organism-based, Canis lupus familiaris; set-up: dose 0.5 mg/kg, route intravenous; details: in vivo, read-out: beta t1/2 (converted); in short: as §3
Rattus norvegicus [25] = experiment: In vivo occupancy of human OX2R ubiquitously overexpressed in transgenic rat at 30 mg/kg/day, iv after 30 mins; type: functional
[26] = Chemical stability in pH-dependent solution; type: physicochemical
[27] = Volume of distribution at steady state in dog at 0.5 mg/kg, iv; type: ADME, organism-based, Canis lupus familiaris; set-up: dose 0.5 mg/kg, route intravenous; details: in vivo, read-out: Vdss; in short: as §3
[28] = Terminal half life in rat at 2 mg/kg, iv; type: ADME, organism-based; set-up: dose 2 mg/kg, route intravenous; details: in vivo, read-out: beta t1/2 (converted); in short: as §3
[29] = Plasma protein binding in human; type: ADME, cell-free; details: read-out: PPB
[30] = Cmax in Sprague-Dawley rat CSF at 30 mg/kg/day, po; type: ADME, organism-based, Cerebrospinal fluid; set-up: dose 30 mg/kg/day, route oral
[31] = Drug level in human OX2R overexpressing transgenic rat CSF at 1.34 mg/kg, iv after 30 mins; type: ADME, organism-based, Cerebrospinal fluid; set-up: dose 1.34 mg/kg, route intravenous; details: read-out: Drug uptake; in short: as §2
[32] = Genotoxicity in Salmonella Typhimurium by Ames test; type: toxicity; details: salmonella enterica subsp. enterica serovar typhimurium

Cc1ccc(-n2nccn2)c(C(=O)N2CCN(c3nc4cc(Cl)ccc4o3)CC[C@H]2C)c1 [SUVOREXANT]
Activity (Rattus norvegicus [1]): Active | solubility [2]: Soluble | Tmax [3]: 30 min | concentration at 0.5 h [4]: 1070 nM | Activity (Rattus norvegicus [5]): Active | Activity (Rattus norvegicus [6]): Active | Vd [7]: 2.6 L/kg | Cmax [8]: 480 nM | Tmax [9]: 30 min | Cmax [10]: 3200 nM | concentration [11]: 21 nM | bioavailability [12]: 19% | Activity (Rattus norvegicus [13]): 1.34 mg/kg | clearance [14]: 4 mL/min/kg | fraction unbound [15]: 0.01 | clearance (Rattus norvegicus [16]): 44 mL/min/kg | Activity (Canis familiaris): Non-toxic | Stability [17]: Stable | AUC [18]: 16.9 µM·h | bioavailability [19]: 56% | Activity (Rattus norvegicus [20]): Active | AUC [21]: 1.7 µM·h | logP [22]: 3.6 | concentration at 0.5 h [23]: 1180 nM | half-life [24]: 198 min | Activity (Rattus norvegicus [25]): >90% | Stability [26]: Stable | Vd [27]: 0.8 L/kg | half-life [28]: 36 min | fraction unbound [29]: 0.01 | Cmax [30]: 2100 nM | concentration at 0.5 h [31]: 13 nM | Activity [32]: Non-toxic
